Data: ChEMBL document CHEMBL3779882, “The cysteine releasing pattern of some antioxidant thiazolidine-4-carboxylic acids” (Eur J Med Chem, 2016)

Assays:
Format in all cases: physicochemical
[1] = Antioxidant activity assessed as cupric ion reducing activity treated with MeOH solution measured as ratio of sample to trolox molar extinction coefficient after 20 mins by CUPRAC assay
Procedure, shortened: (§1)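 Reagents prepared separately: 10 mM CuSO4, 7.5 mM neocuproine and 1 M ammonium acetate buffer pH 7.0. Samples serially diluted from 6.75 μM to 1000 μM; Trolox reference at 10–70 μM. Each concentration run in triplicate. Incubated at 50°C for 20 min, then absorbance read at 450 nm for Cu(I)-neocuproine. TEAC = ε_sample/ε_Trolox.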

[2] = Antioxidant activity assessed as cupric ion reducing activity treated with 5% DMSO measured as ratio of sample to trolox molar extinction coefficient after 20 mins by CUPRAC assay; procedure, shortened: as §1
[3] = Antioxidant activity assessed as DPPH free radical scavenging activity treated with 5% DMSO after 50 mins
Procedure, shortened: (§2)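 Samples serially diluted from 6.75 μM to 1000 μM; BHT reference at 125–2000 μM. Sample added to 0.1 mM DPPH solution in 1:5 volume ratio. Kept in the dark at RT for 50 min, then absorbance read at 517 nm. Triplicates. Scavenging % = [1−(A_average−A_blank)/(A_control−A_blank)]×100. IC50 reported in μM as the level scavenging 50% of radical.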

[4] = Antioxidant activity assessed as DPPH free radical scavenging activity treated with methanol after 50 mins; procedure, shortened: as §2
[5] = Chemical stability in 5% aqueous DMSO assessed as compound remaining at 20 uM after 20 mins by HPLC analysis; details: read-out: Stability
[6] = Chemical stability in 5% aqueous DMSO assessed as compound remaining at 20 uM measured immediately post treatment by HPLC analysis; details: read-out: Stability
Procedure, shortened: (§3)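 Ring opening followed by reversed-phase HPLC-DAD on a C18 column (4.6 × 250 mm). Mobile phase water:acetonitrile 30:70 at 0.5 ml/min, 25°C. Detection at 254 nm, 5 μL injections. Cysteine release tracked from the peak of the aldehyde freed by ring cleavage. Injections made right after dissolution and again after 50 min.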

[7] = Chemical stability in PBS buffer assessed as compound remaining at 20 uM after 20 mins by HPLC analysis; details: read-out: Stability
[8] = Chemical stability in 5% aqueous DMSO assessed as compound remaining at 20 uM after 50 mins by HPLC analysis; details: read-out: Stability; procedure, shortened: as §3
[9] = Chemical stability in PBS buffer assessed as compound remaining at 20 uM measured immediately post treatment by HPLC analysis; details: read-out: Stability; procedure, shortened: as §3
[10] = Chemical stability in PBS buffer assessed as compound remaining at 20 uM after 50 mins by HPLC analysis; details: read-out: Stability; procedure, shortened: as §3
[11] = Chemical stability in 0.1 M phosphoric acid at pH 2 assessed as compound remaining at 20 uM measured immediately post treatment by HPLC analysis; details: read-out: Stability; procedure, shortened: as §3
[12] = Chemical stability in 0.1 M phosphoric acid at pH 2 assessed as compound remaining at 20 uM after 20 mins by HPLC analysis; details: read-out: Stability
[13] = Chemical stability in 0.1 M phosphoric acid at pH 2 assessed as compound remaining at 20 uM after 50 mins by HPLC analysis; details: read-out: Stability; procedure, shortened: as §3
[14] = Chemical stability in MeOH solution assessed as compound remaining at 20 uM measured immediately post treatment by HPLC analysis; details: read-out: Stability; procedure, shortened: as §3
[15] = Chemical stability in MeOH solution assessed as compound remaining at 20 uM after 20 mins by HPLC analysis
[16] = Chemical stability in MeOH solution assessed as compound remaining at 20 uM after 50 mins by HPLC analysis; procedure, shortened: as §3

| SMILES | Ratio [1] | Ratio [2] | IC50 ([3]; read-out: IC50) | IC50 [4] | remaining at 20 min, 20 µM [5] | remaining at 0 min, 20 µM [6] | remaining at 20 min, 20 µM [7] | remaining at 50 min, 20 µM [8] | remaining at 0 min, 20 µM [9] | remaining at 50 min, 20 µM [10] | remaining at 0 min, 20 µM [11] | remaining at 20 min, 20 µM [12] | remaining at 50 min, 20 µM [13] | remaining at 0 min, 20 µM [14] | Stability [15] | Stability [16] | IC50 [3] |
| --- | --- | --- | --- | --- | --- | --- | --- | --- | --- | --- | --- | --- | --- | --- | --- | --- | --- |
| O=C(O)[C@@H]1CSC(c2cccc(Cl)c2)N1 (mixture of isomers) | 1.5 | ND(Insoluble) | – | – | – | – | – | – | – | – | – | – | – | – | – | – | ND(Insoluble) |
| O=C(O)[C@@H]1CSC(c2cccc(F)c2F)N1 (mixture of isomers) | 0.83 | 0.84 | 46.8 µM | > 1000 µM | 50% | 83.7% | 69.3% | 28.7% | 92.7% | 50.1% | 87.3% | 64.6% | 43.5% | 100% | 100% | 98.8% | – |
| N#Cc1ccccc1C1N[C@H](C(=O)O)CS1 (mixture of isomers) | ND(Insoluble) | ND(Insoluble) | > 1000 µM | > 1000 µM | – | – | – | – | – | – | – | – | – | – | – | – | – |
| O=C(O)[C@@H]1CSC(c2c(F)cccc2F)N1 (mixture of isomers) | 0.83 | 1.05 | 38.3 µM | 343 µM | 39.2% | 53.8% | 61.1% | 38.2% | 79.4% | 46.9% | 96.2% | 72.3% | 54.8% | 100% | 99.4% | 98.2% | – |
| O=C(O)[C@@H]1CSC(c2cccc(Cl)c2Cl)N1 (mixture of isomers) | 0.93 | 0.99 | 61.7 µM | 46.2 µM | 16.6% | 17.8% | 17.4% | 15.7% | 15.3% | 17.9% | 21.7% | 17.5% | 14.2% | 15.5% | 25.2% | 38.2% | – |
| O=C(O)[C@@H]1CSC(c2ccc([N+](=O)[O-])cc2)N1 (mixture of isomers) | 0.74 | ND(Insoluble) | – | – | – | – | – | – | – | – | – | – | – | – | – | – | ND(Insoluble) |
| COc1ccccc1C1N[C@H](C(=O)O)CS1 (mixture of isomers) | 0.96 | 0.79 | 29.5 µM | 343 µM | 43.9% | 82.8% | 34% | 26.8% | 82.5% | 21% | 92.9% | 78.9% | 67.6% | 100% | 98.6% | 97.3% | – |
| COc1ccc(C2N[C@H](C(=O)O)CS2)cc1 (mixture of isomers) | ND(Insoluble) | ND(Insoluble) | – | – | – | – | – | – | – | – | – | – | – | – | – | – | ND(Insoluble) |
| Cc1cc(C(C)(C)C)c(O)c(C(C)(C)C)c1 [BUTYLATED HYDROXYTOLUENE] | – | – | – | 517 µM | – | – | – | – | – | – | – | – | – | – | – | – | ND(Insoluble) |

Now from value to molecule:

| Ratio [1] | Ratio [2] | IC50 ([3]; read-out: IC50) | IC50 [4] | remaining at 20 min, 20 µM [5] | remaining at 0 min, 20 µM [6] | remaining at 20 min, 20 µM [7] | remaining at 50 min, 20 µM [8] | remaining at 0 min, 20 µM [9] | remaining at 50 min, 20 µM [10] | remaining at 0 min, 20 µM [11] | remaining at 20 min, 20 µM [12] | remaining at 50 min, 20 µM [13] | remaining at 0 min, 20 µM [14] | Stability [15] | Stability [16] | IC50 [3] | SMILES |
| --- | --- | --- | --- | --- | --- | --- | --- | --- | --- | --- | --- | --- | --- | --- | --- | --- | --- |
| 1.54 | 0.99 | 45.2 µM | 844 µM | 27.8% | 76.3% | 27.8% | 13.8% | 78.4% | 13.8% | 85% | 62.4% | 49.9% | 96.1% | 95.7% | 95.4% | – | O=C(O)[C@@H]1CSC(c2ccccc2)N1 (mixture of isomers) |
| 1.52 | ND(Insoluble) | – | – | – | – | – | – | – | – | – | – | – | – | – | – | ND(Insoluble) | O=C(O)[C@@H]1CSC(c2ccc(Cl)cc2)N1 (mixture of isomers) |
| 1.22 | ND(Insoluble) | – | – | – | – | – | – | – | – | – | – | – | – | – | – | ND(Insoluble) | Cc1ccc(C2N[C@H](C(=O)O)CS2)cc1 (mixture of isomers) |
| 0.57 | 0.75 | 39 µM | 46.1 µM | 5.9% | 6.8% | 11.3% | 5.6% | 15.2% | 8.9% | 12.9% | 11.3% | 10.1% | 4% | 4.1% | 4.2% | – | Cc1ccccc1C1N[C@H](C(=O)O)CS1 (mixture of isomers) |
| 0.8 | 1 | 37.7 µM | 39.1 µM | 16.2% | 19% | 16.3% | 14.3% | 11.6% | 18.5% | 14.1% | 11.5% | 9.5% | 70.5% | 74% | 75.6% | – | O=C(O)[C@@H]1CSC(c2ccccc2Br)N1 (mixture of isomers) |
| 0.63 | 0.49 | 18.4 µM | 19.2 µM | – | – | – | – | – | – | – | – | – | – | – | – | – | N[C@@H](CS)C(=O)O [CYSTEINE] |
